Measured values taken from ChEMBL document CHEMBL1126988, “Quinolone antibacterials containing the new 7-[3-(1-aminoethyl)-1- pyrrolidinyl] side chain: the effects of the 1-aminoethyl moiety and its stereochemical configurations on potency and in vivo efficacy” (J Med Chem, 1993).
In brackets after ≈: the same amount, converted by molar mass.

Columns and labels:
Type in all cases: functional
[1] = test system: Escherichia coli; assay: Antibacterial activity in vitro against Escherichia coli Vogel
Summary of the method: (§1)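 Standard microtitration broth assay against a panel of 10 Gram-positive and Gram-negative organisms. MIC read in µg/mL and averaged over multiple experiments.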

[2] = test system: Escherichia coli; assay: Antibacterial activity against Escherichia coli Vogel after oral administration in mouse; details: for ED50: Escherichia coli, po, read-out: PD50
[3] = test system: Escherichia coli; assay: Antibacterial activity against Escherichia coli Vogel after subcutaneous administration in mouse; details: for ED50: Escherichia coli, sc, read-out: PD50
[4] = test system: Enterobacter cloacae; assay: Minimum inhibitory concentration in vitro against Enterobacter cloacae MA 2646
[5] = test system: Enterococcus faecalis; assay: Minimum inhibitory concentration was evaluated in vitro against Enterococcus faecalis MGH-2; summary of the method: as §1
[6] = test system: Klebsiella pneumoniae; assay: Minimum inhibitory concentration was evaluated in vitro against Klebsiella pneumoniae MGH2; summary of the method: as §1
[7] = test system: Providencia rettgeri; assay: Minimum inhibitory concentration was evaluated in vitro against Providencia rettgeri M1771; summary of the method: as §1
[8] = test system: Pseudomonas aeruginosa; assay: Minimum inhibitory concentration was evaluated in vitro against Pseudomonas aeruginosa UI-18; summary of the method: as §1
[9] = test system: Staphylococcus aureus; assay: Minimum inhibitory concentration was evaluated in vitro against Staphylococcus aureus H 228; summary of the method: as §1
[10] = test system: Staphylococcus aureus; assay: Minimum inhibitory concentration was evaluated in vitro against Staphylococcus aureus UC 76; summary of the method: as §1
[11] = test system: Streptococcus pneumoniae; assay: Minimum inhibitory concentration was evaluated in vitro against Streptococcus pneumoniae SV-1; summary of the method: as §1
[12] = test system: Streptococcus pyogenes; assay: Antibacterial activity measured as mouse protection against Streptococcus pyogenes C 203 after subcutaneous administration; details: for ED50: Streptococcus pyogenes, C 203, sc, read-out: PD50
[13] = test system: Streptococcus pyogenes; assay: Compounds were evaluated in vivo for antibacterial activity for mouse protection against Streptococcus pyogenes C 203 after oral administration; details: for ED50: Streptococcus pyogenes, C 203, po, read-out: PD50
[14] = test system: Streptococcus pyogenes; assay: Minimum inhibitory concentration was evaluated in vitro against Streptococcus pyogenes C 203; summary of the method: as §1
[15] = Escherichia coli, read-out: MIC
[16] = Enterobacter cloacae, read-out: MIC
[17] = Enterococcus faecalis, read-out: MIC
[18] = Klebsiella pneumoniae, read-out: MIC
[19] = Providencia rettgeri, read-out: MIC
[20] = Pseudomonas aeruginosa, read-out: MIC
[21] = Staphylococcus aureus, read-out: MIC
[22] = Streptococcus pneumoniae, read-out: MIC
[23] = Streptococcus pyogenes, read-out: MIC

`CCn1cc(C(=O)O)c(=O)c2cc(F)c(N3CCC(C(C)NC)C3)c(OC)c21` (racemic) was tested, and the MIC [1, 15] was 0.2 µg/mL (≈ 0.511 µM), the ED50 [2] was 22 mg/kg and the ED50 [3] was 4 mg/kg. It also gave an MIC [4, 16] of 0.8 µg/mL (≈ 2.04 µM), an MIC [5, 17] of 0.025 µg/mL (≈ 0.0639 µM) and an MIC [6, 18] of 0.2 µg/mL (≈ 0.511 µM). The MIC [7, 19] was 0.4 µg/mL (≈ 1.02 µM), the MIC [8, 20] was 1.6 µg/mL (≈ 4.09 µM) and the MIC [9, 21] was 0.025 µg/mL (≈ 0.0639 µM). The MIC [10, 21] was 0.003 µg/mL (≈ 0.00766 µM), the MIC [11, 22] was 0.013 µg/mL (≈ 0.0332 µM) and the ED50 [12] was 0.3 mg/kg. It also gave an ED50 [13] of 2 mg/kg and an MIC [14, 23] of 0.013 µg/mL (≈ 0.0332 µM).

`CC(N)C1CCN(c2c(F)cc3c(=O)c(C(=O)O)cn(C4CC4)c3c2F)C1` (racemic) gave an MIC [1, 15] of 0.013 µg/mL (≈ 0.0344 µM), an ED50 [2] of 2 mg/kg and an ED50 [3] of 0.3 mg/kg. It also gave an MIC [4, 16] of 0.013 µg/mL (≈ 0.0344 µM), an MIC [5, 17] of 0.006 µg/mL (≈ 0.0159 µM) and an MIC [6, 18] of 0.013 µg/mL (≈ 0.0344 µM). For the same compound, the MIC [7, 19] was 0.025 µg/mL (≈ 0.0662 µM), the MIC [8, 20] was 0.4 µg/mL (≈ 1.06 µM) and the MIC [9, 21] was 0.013 µg/mL (≈ 0.0344 µM). For the same compound, the MIC [10, 21] was 0.003 µg/mL (≈ 0.00795 µM), the MIC [11, 22] was 0.006 µg/mL (≈ 0.0159 µM) and the ED50 [12] was 0.1 mg/kg. For the same compound, the ED50 [13] was 0.4 mg/kg and the MIC [14, 23] was 0.006 µg/mL (≈ 0.0159 µM).

For `CCn1cc(C(=O)O)c(=O)c2cc(F)c(N3CCC(N)C3)c(F)c21` (stereo unspecified), the MIC [1, 15] was 0.05 µg/mL (≈ 0.148 µM), the ED50 [2] was 3 mg/kg and the ED50 [3] was 1 mg/kg. For the same compound, the MIC [6, 18] was 0.1 µg/mL (≈ 0.296 µM), the MIC [7, 19] was 0.1 µg/mL (≈ 0.296 µM) and the MIC [8, 20] was 0.2 µg/mL (≈ 0.593 µM). For the same compound, the MIC [9, 21] was 0.2 µg/mL (≈ 0.593 µM), the MIC [10, 21] was 0.05 µg/mL (≈ 0.148 µM) and the ED50 [12] was 7 mg/kg. The ED50 [13] was 21 mg/kg.

Compound `O=C(O)c1cn(C2CC2)c2cc(N3CCNCC3)c(F)cc2c1=O` [CIPROFLOXACIN] has an ED50 [2] of 1 mg/kg, an ED50 [3] of 0.3 mg/kg and an MIC [6, 18] of 0.05 µg/mL (≈ 0.151 µM). The MIC [9, 21] was 3.1 µg/mL (≈ 9.36 µM) and the MIC [11, 22] was 1.6 µg/mL (≈ 4.83 µM).

Work on `CCN[C@@H](C)[C@@H]1CCN(c2nc3c(cc2F)c(=O)c(C(=O)O)cn3C2CC2)C1` yielded an MIC [1] of 0.2 µg/mL (≈ 0.515 µM), a PD50 [2] of 3 mg/kg and a PD50 [3] of 1 mg/kg. For the same compound, the MIC [4] was 0.2 µg/mL (≈ 0.515 µM), the MIC [5] was 0.2 µg/mL (≈ 0.515 µM) and the MIC [6] was 0.4 µg/mL (≈ 1.03 µM). For the same compound, the MIC [7] was 1.6 µg/mL (≈ 4.12 µM), the MIC [8] was 3.1 µg/mL (≈ 7.98 µM) and the MIC [9] was 0.2 µg/mL (≈ 0.515 µM). It also gave an MIC [10] of 0.1 µg/mL (≈ 0.257 µM), an MIC [11] of 0.1 µg/mL (≈ 0.257 µM) and a PD50 [12] of 9 mg/kg. It also gave a PD50 [13] of 15 mg/kg and an MIC [14] of 0.4 µg/mL (≈ 1.03 µM).

Work on `CCNCC1CCN(c2nc3c(cc2F)c(=O)c(C(=O)O)cn3-c2ccc(F)cc2F)C1` (stereo unspecified) yielded an MIC [1, 15] of 0.2 µg/mL (≈ 0.448 µM), an ED50 [2] of 6 mg/kg and an ED50 [3] of 4 mg/kg. It also gave an MIC [4, 16] of 0.2 µg/mL (≈ 0.448 µM), an MIC [5, 17] of 0.2 µg/mL (≈ 0.448 µM) and an MIC [6, 18] of 0.4 µg/mL (≈ 0.896 µM). The MIC [7, 19] was 0.8 µg/mL (≈ 1.79 µM), the MIC [8, 20] was 1.6 µg/mL (≈ 3.58 µM) and the MIC [9, 21] was 0.1 µg/mL (≈ 0.224 µM). The MIC [10, 21] was 0.025 µg/mL (≈ 0.056 µM), the MIC [11, 22] was 0.1 µg/mL (≈ 0.224 µM) and the ED50 [12] was 3 mg/kg. For the same compound, the ED50 [13] was 8 mg/kg and the MIC [14, 23] was 0.1 µg/mL (≈ 0.224 µM).

`CCNCC1CCN(c2c(F)c(N)c3c(=O)c(C(=O)O)cn(C4CC4)c3c2F)C1` (stereo unspecified) gave an MIC [1, 15] of 0.05 µg/mL (≈ 0.123 µM), an ED50 [2] of 16 mg/kg and an ED50 [3] of 2 mg/kg. For the same compound, the MIC [4, 16] was 0.05 µg/mL (≈ 0.123 µM), the MIC [5, 17] was 0.025 µg/mL (≈ 0.0615 µM) and the MIC [6, 18] was 0.05 µg/mL (≈ 0.123 µM). It also gave an MIC [7, 19] of 0.1 µg/mL (≈ 0.246 µM), an MIC [8, 20] of 0.2 µg/mL (≈ 0.492 µM) and an MIC [9, 21] of 0.013 µg/mL (≈ 0.032 µM). It also gave an MIC [10, 21] of 0.003 µg/mL (≈ 0.00738 µM), an MIC [11, 22] of 0.003 µg/mL (≈ 0.00738 µM) and an ED50 [12] of 3 mg/kg. The ED50 [13] was 5 mg/kg and the MIC [14, 23] was 0.013 µg/mL (≈ 0.032 µM).

`CCNCC1CCN(c2cc3c(cc2F)c(=O)c(C(=O)O)cn3C2CC2)C1` (stereo unspecified) gave an ED50 [3] of 3 mg/kg, an MIC [10, 21] of 0.013 µg/mL (≈ 0.0348 µM) and an ED50 [12] of 5 mg/kg.

For `C[C@H](N)[C@H]1CCN(c2c(F)c(N)c3c(=O)c(C(=O)O)cn(C4CC4)c3c2F)C1` (stereo in doubt; 32F-S,S), the MIC [1, 15] was 0.05 µg/mL (≈ 0.127 µM), the MIC [4, 16] was 0.05 µg/mL (≈ 0.127 µM) and the MIC [5, 17] was 0.05 µg/mL (≈ 0.127 µM). For the same compound, the MIC [6, 18] was 0.1 µg/mL (≈ 0.255 µM), the MIC [7, 19] was 0.4 µg/mL (≈ 1.02 µM) and the MIC [8, 20] was 0.4 µg/mL (≈ 1.02 µM). For the same compound, the MIC [9, 21] was 0.025 µg/mL (≈ 0.0637 µM), the MIC [10] was 0.013 µg/mL (≈ 0.0331 µM) and the MIC [11, 22] was 0.025 µg/mL (≈ 0.0637 µM). For the same compound, the ED50 [12] was 7 mg/kg, the ED50 [13] was greater than 25 mg/kg and the MIC [14] was 0.05 µg/mL (≈ 0.127 µM).

Work on `CCN[C@@H](C)[C@@H]1CCN(c2c(F)c(N)c3c(=O)c(C(=O)O)cn(C4CC4)c3c2F)C1` (stereo in doubt; 32H-S,R) yielded an MIC [1] of 0.1 µg/mL (≈ 0.238 µM), an MIC [4] of 0.1 µg/mL (≈ 0.238 µM) and an MIC [5] of 0.025 µg/mL (≈ 0.0595 µM). The MIC [6] was 0.1 µg/mL (≈ 0.238 µM), the MIC [7] was 0.4 µg/mL (≈ 0.951 µM) and the MIC [8] was 0.8 µg/mL (≈ 1.9 µM). For the same compound, the MIC [9] was 0.013 µg/mL (≈ 0.0309 µM), the MIC [10] was 0.003 µg/mL (≈ 0.00714 µM) and the MIC [11] was 0.013 µg/mL (≈ 0.0309 µM). It also gave a PD50 [12] of 3 mg/kg, a PD50 [13] of 6 mg/kg and an MIC [14] of 0.013 µg/mL (≈ 0.0309 µM).

For `NCC1CCN(c2nc3c(cc2F)c(=O)c(C(=O)O)cn3-c2ccc(F)cc2F)C1` (stereo unspecified), the MIC [1, 15] was 0.05 µg/mL (≈ 0.12 µM), the MIC [4, 16] was 0.05 µg/mL (≈ 0.12 µM) and the MIC [5, 17] was 0.025 µg/mL (≈ 0.0598 µM). The MIC [6, 18] was 0.1 µg/mL (≈ 0.239 µM), the MIC [7, 19] was 0.2 µg/mL (≈ 0.478 µM) and the MIC [8, 20] was 0.4 µg/mL (≈ 0.956 µM). The MIC [9, 21] was 0.05 µg/mL (≈ 0.12 µM), the MIC [10, 21] was 0.013 µg/mL (≈ 0.0311 µM) and the MIC [11, 22] was 0.025 µg/mL (≈ 0.0598 µM). It also gave an ED50 [12] of 1 mg/kg, an ED50 [13] of 10 mg/kg and an MIC [14, 23] of 0.025 µg/mL (≈ 0.0598 µM).

`CN[C@H](C)[C@H]1CCN(c2cc3c(cc2F)c(=O)c(C(=O)O)cn3C2CC2)C1` showed an MIC [1, 15] of 0.2 µg/mL (≈ 0.536 µM), an MIC [4, 16] of 0.2 µg/mL (≈ 0.536 µM) and an MIC [5, 17] of 0.2 µg/mL (≈ 0.536 µM). The MIC [6, 18] was 0.4 µg/mL (≈ 1.07 µM), the MIC [7, 19] was 0.8 µg/mL (≈ 2.14 µM) and the MIC [8, 20] was 3.1 µg/mL (≈ 8.3 µM). For the same compound, the MIC [9, 21] was 0.4 µg/mL (≈ 1.07 µM), the MIC [10, 21] was 0.05 µg/mL (≈ 0.134 µM) and the MIC [11] was 0.2 µg/mL (≈ 0.536 µM). It also gave a PD50 [12] of 7 mg/kg, a PD50 [13] of 82 mg/kg and an MIC [14, 23] of 0.1 µg/mL (≈ 0.268 µM).
